Experimental data as given in ChEMBL document CHEMBL3853287, “Characterization of Emodin as a Therapeutic Agent for Diabetic Cataract” (J Nat Prod, 2016).
Activity calls are given as the source filed them. The rule behind the calls is not given here.

Legend:
Mus musculus [1] = test: In vivo inhibition of aldose reductase in transgenic PAR37 mouse expressing human aldose reductase assessed as reduction in vacuolization at 80 mg/kg, po for 16 days by hematoxylin/eosin staining; type: functional, organism-based
In short: (§1)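 Drug dissolved in DMSO was given in the drinking water of nursing mothers from the pups' birthdate, dosed at 80 mg kg−1 to the mother; vehicle group received DMSO. Pups were PAR37 human AR transgenic mice or nontransgenic littermates, balanced by gender, n = 3. Lenses were taken at P16 and sectioned with H&E staining, and vacuolated cross-sectional area was measured as percent of lens.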

Mus musculus [2] = test: In vivo inhibition of aldose reductase in wild type mouse assessed as reduction in vacuolization at 80 mg/kg, po for 16 days by hematoxylin/eosin staining; type: functional, organism-based; in short: as §1
Mus musculus [3] = test: In vivo inhibition of aldose reductase in transgenic PAR37 mouse expressing human aldose reductase assessed as vacuolization at 80 mg/kg, po for 16 days by hematoxylin/eosin staining (reference value: 18%); type: functional; set-up: scale not given: the % may be the effect or the level left; in short: as §1
[4] = molecular target: T1, Aldo-keto reductase family 1 member B1 (Homo sapiens, UniProt P15121); test: Inhibition of human recombinant aldose reductase expressed in Escherichia coli using DL-glyceraldehyde as substrate in presence of NADPH by spectrophotometric analysis
[5] = molecular target: T1, Aldo-keto reductase family 1 member B1; test: Uncompetitive inhibition of human recombinant aldose reductase expressed in Escherichia coli using DL-glyceraldehyde as substrate by double reciprocal plot analysis
[6] = Cytotoxicity against human FHL124 cells assessed as reduction in cell viability at 10 uM after 24 hrs by MTT assay; type: toxicity, cell-based; conditions: fhl124, 24 h
In short: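 FHL 124 human lens epithelial cells grown in low-glucose (1 g L−1) DMEM with 4 mM L-glutamine and 5% FBS at 37 °C, 5% CO2. Seeded at 10^4 cells, treated with emodin for 24 h, then given MTT for 4 h. Viability read as absorbance at 570 nm.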

[7] = molecular target: T1, Aldo-keto reductase family 1 member B1; test: Inhibition of aldose reductase in human FHL124 cells assessed as reduction in high glucose-induced elevation of sorbitol accumulation at 5 uM after 24 hrs by colorimetric assay; type: cell-based
In short: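 FHL 124 cells (10^5 per 60 mm dish) treated with emodin (5 μM) plus low (5 mM) or high (30 mM) glucose for 24 h. Cells washed twice in cold PBS, lysed and deproteinized. Sorbitol measured in neutralized samples by colorimetric kit at 560 nm.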

[8] = molecular target: T1, Aldo-keto reductase family 1 member B1; test: Inhibition of human recombinant aldose reductase expressed in Escherichia coli at 1 uM using DL-glyceraldehyde as substrate in presence of NADPH measured up to 7 days at 37 degC by spectrophotometric analysis
In short: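 Inhibitor (1 μM, in DMSO) pre-incubated at 37 °C for 1, 3, 5 and 7 days before testing. Recombinant human AKR1B1 from E. coli then assayed by NADPH oxidation at 340 nm with 1.0 mM DL-glyceraldehyde and 150 μM NADPH in HEPES pH 7.5 buffer. Means ± SEM, n = 3.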

Mus musculus [9] = test: In vivo inhibition of aldose reductase in transgenic PAR37 mouse expressing human aldose reductase assessed as reduction in vacuolization at 35 mg/kg, po for 16 days by hematoxylin/eosin staining; type: functional, organism-based
In short: (§2)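 PAR37 human AR transgenic mice and nontransgenic littermates, roughly equal by sex. Nursing mothers given 35 mg kg−1 in drinking water (DMSO vehicle) from pups' birth, or from 3 days before birth in one group. Sorbinil 80 mg kg−1 served as ARI control. Lenses taken at P16 and H&E-stained; vacuolated cross-sectional area measured on sections.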

Mus musculus [10] = test: In vivo inhibition of aldose reductase in wild type mouse assessed as reduction in vacuolization at 35 mg/kg, po for 16 days by hematoxylin/eosin staining; type: functional, organism-based; in short: as §2
Mus musculus [11] = test: In vivo inhibition of aldose reductase in wild type mouse assessed as reduction in vacuolization at 35 mg/kg, po administered 3 days prior to birth followed by compound treatment till day 16 by hematoxylin/eosin staining; type: functional, organism-based; in short: as §2
Mus musculus [12] = test: In vivo inhibition of aldose reductase in transgenic PAR37 mouse expressing human aldose reductase assessed as vacuolization at 35 mg/kg, po for 16 days by hematoxylin/eosin staining (reference value: 18%); type: functional; set-up: scale not given: the % may be the effect or the level left; in short: as §2
Mus musculus [13] = test: In vivo inhibition of aldose reductase in transgenic PAR37 mouse expressing human aldose reductase assessed as vacuolization at 35 mg/kg, po administered 3 days prior to birth followed by compound treatment till day 16 by hematoxylin/eosin staining (reference value: 18%); type: functional; set-up: scale not given: the % may be the effect or the level left; in short: as §2

SMILES | inhibition (Mus musculus [1]) | inhibition (Mus musculus [2]) | Activity (Mus musculus [3]) [%] | IC50 [4] [µM] | Ki [5] [µM] | Activity [6] | inhibition [7] | inhibition [8] | inhibition (Mus musculus [9]) | inhibition (Mus musculus [10]) | inhibition (Mus musculus [11]) | Activity (Mus musculus [12]) [%] | Activity (Mus musculus [13]) [%]
O=C1NC(=O)[C@@]2(CCOc3ccc(F)cc32)N1 [SORBINIL] | Active | Active | 3.8 |  |  |  |  |  |  |  |  |  | 
Cc1cc(O)c2c(c1)C(=O)c1cc(O)cc(O)c1C2=O [EMODIN] |  |  |  | 2.69 | 2.11 | Toxic | Active | Active | Active | Active | Active | 6.3 | 2
